Test results reported in PubChem BioAssay AID624467 (The Scripps Research Institute Molecular Screening Center, 2012).
The whole screen tested about 360,000 compounds, of which about 3,600 (1%) were called active. What follows is part of a selection rich in actives, with near analogues and random picks from the rest. Unmarked numbers belong to inactive results.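 The calls were made as follows: active = activation above the mean activation of all test compounds in the run plus 3 SD (cut at about 38% in these data); inactive = the rest.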

Target: Trace amine-associated receptor 1 (Homo sapiens) (UniProt Q96RJ0)
Sequence (Q96RJ0 whole entry, looked up): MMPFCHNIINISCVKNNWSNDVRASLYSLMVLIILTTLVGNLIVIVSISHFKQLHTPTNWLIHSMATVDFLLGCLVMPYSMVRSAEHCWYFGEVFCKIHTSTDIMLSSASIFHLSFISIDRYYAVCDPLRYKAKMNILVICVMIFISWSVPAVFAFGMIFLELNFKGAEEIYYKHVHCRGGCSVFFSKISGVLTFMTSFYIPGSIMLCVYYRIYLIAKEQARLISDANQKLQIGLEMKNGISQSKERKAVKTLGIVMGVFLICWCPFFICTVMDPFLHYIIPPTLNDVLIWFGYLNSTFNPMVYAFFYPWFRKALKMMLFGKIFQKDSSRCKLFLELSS
Test: activators of TAAR1 calcium mobilization – Fluo-8 calcium fluorescence, CHO RD-HGA16 cells, primary screen (AID 624467)
Settings: CHO RD-HGA16 TAAR1, Fluo-8 calcium fluorescence; at 3 µM; active compounds read high; vehicle wells 0%, saturating PEA agonist 100%
Method in brief: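 Repeats: no replicates (n 1) | Material: CHO-derived RD-HGA16 cells with stable Gα16 and human TAAR1 | Technique: Kinetic Fluo-8 calcium fluorescence | Schedule: 17-24 h seeding, 75 min 37 °C dye, 30 min RT | Evaluation: % activation from peak over basal fluorescence ratio, DMSO-to-PEA scaled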

| Structure (SMILES) | activation |
| --- | --- |
| CSCCC(NS(=O)(=O)c1ccc2c(c1)oc(=O)n2C)C(=O)NC1CCCc2ccccc21 (stereo unspecified) | 4.94% |
| CCCc1ccc(OCC(=O)NNC(=S)NC(=O)c2ccco2)cc1 | 83.4% (active) |
| Cc1cccc(CCNS(=O)(=O)c2ccc(S(=O)(=O)NC3CCCC3)cc2)c1 | 42.8% (active) |
| Clc1cccc2c1C1CC2CCN1Cc1ccccc1 (stereo unspecified) | -1.9% |
| COC(=O)c1c(-c2ccc(OC)cc2)c2c(c3c4cc(OC)ccc4n(S(=O)(=O)c4ccc(F)cc4)c13)C(=O)N(C)C2 | -0.58% |
| Cc1ccc2nc(-c3ccc(CN4CCC(n5cc(-c6ccccc6)[nH]c5=O)CC4)cc3)c(-c3ccccc3)nc2c1 | 1.53% |
| CC(C)(C)n1ncc2c(=O)n(Cc3c(Cl)cccc3Br)cnc21 | 38.2% (active) |
| CCc1ccc(C2=CC(=O)CC(C)(C)C2=O)cc1 | -1.42% |
| Cc1occc1C(=O)N/N=C/c1ccc(-c2cccc([N+](=O)[O-])c2)o1 | 4.69% |
| CC(=O)NC1C(Oc2ccc(C)cc2)OC2COC(c3ccco3)OC2C1O (stereo unspecified) | 1.22% |
| CCN(CC)Cc1nc2sc(C)c(C)c2c(=O)[nH]1 | 7.06% |
| COc1ccccc1Cc1c(-c2ccc(F)cc2)nc2ccc(C)cn12 | 0.01% |
| O=C(O)Cn1cnc2c(NCc3ccccc3)ncnc21 | 2.25% |
| CCn1nnc(NC(=O)c2cc(Cl)c(OC)c(Cl)c2)n1 | 5.93% |
| O=C1CC(Sc2ncn[nH]2)C(=O)N1c1ccccc1 (stereo unspecified) | 4.92% |
| CC1(C)CC(=O)C(C=NCCC2=CCCCC2)=C(O)C1 | 20.1% |
| COCCNC(=O)C1CCN(C(=O)C2CC(=O)N(c3ccc(C)cc3)C2)CC1 (stereo unspecified) | -0.76% |
| COc1ccc(N(C)C(=O)C2CCN(S(=O)(=O)c3cccc4nsnc34)CC2)cc1 | 2.99% |
| COc1ccc(C(=O)OCC(=O)NCC2CCCO2)cc1[N+](=O)[O-] (stereo unspecified) | -0.84% |
| Cc1ccc(C)n1-c1ccncc1 | 2.15% |
| O=C(C1CCN(c2nnc(-n3cccc3)s2)CC1)N1CCc2ccccc2C1 | 40.9% (active) |
| COc1ccc(CCNC(=O)C(=O)NCC2OCCN2S(=O)(=O)c2cccs2)cc1OC (stereo unspecified) | 1.17% |
| N#Cc1cccc(C(=O)NCC2CCN(C(=O)C(=O)c3cc4ccccc4o3)CC2)c1 | 2.73% |

| Structure (SMILES) | activation |
| --- | --- |
| C#CCN([C@@H](C)C(=O)OCC)S(=O)(=O)c1ccc(Br)cc1F | -2.1% |
| COc1ccc(C2=CN(Cc3ccccc3)C(c3ccc(OC)cc3)CC2=O)cc1 (stereo unspecified) | -1.8% |
| COc1ccc(NS(=O)(=O)c2ccc(NC(=S)NC(=O)CC(C)C)cc2)cc1 | 42.2% (active) |
| Cc1ccc(OCC(=O)Nc2ccc(C(=O)O)cc2NC(=O)COc2ccc(C)c(C)c2)cc1C | 3.56% |
| C=CCNC(=S)N1CCc2[nH]c3ccccc3c2C1 | 6.5% |
| Cc1ccc(NC(=O)c2cnc(SCC(=O)NCC3CCCO3)n(C)c2=O)cc1 (stereo unspecified) | 1.71% |
| CCCCCC(=O)NC(=S)NNC(=O)c1ccc([N+](=O)[O-])cc1 | 71.7% (active) |
| CCN(CC)CCCC(C)n1c2nc(=O)[nH]c(=O)c-2nc2cc(Cl)ccc21 (stereo unspecified) | 244% (active) |
| O=C(CSCc1ccc(Br)cc1)Nc1ccc(S(=O)(=O)N2CCCCCC2)cc1 | 23.4% |
| COc1ccc(-c2ccccc2C2Cc3nnccc3CN2C(=O)Nc2ccccc2)cc1 (stereo unspecified) | -0.83% |
| COc1ccc(C(N)c2csc(NC(=O)Nc3cccc(C(F)(F)F)c3)n2)cc1 (stereo unspecified) | 50.9% (active) |
| COc1ccc(NC(=O)COC(=O)Cn2c(C)nc3ccccc32)cc1OC | 8.05% |
| O=C(NCc1ccccc1)[C@@H]1CCCN1C(=O)[C@@H](NS(=O)(=O)c1ccc(F)cc1F)C1CCCCC1 | -0.54% |
| Cc1[nH]nc2c1C(c1ccc(Br)cc1)NC2=O (stereo unspecified) | 0.5% |
| Cc1cccc(C)c1-n1c(C)cc(/C=C2\C(=O)NN(c3ccccc3)C2=O)c1C | 38.3% (active) |
| Cn1nnc(NC(=S)NC(=O)c2ccccc2)n1 | 0.43% |
| COc1ccc(-c2nc3n(c(=O)c2C#N)CCS3)c(OC)c1 | 1.68% |
| CCCc1nnc(NC(=O)CCC(=O)N2CCN(S(=O)(=O)c3ccc(OC)cc3)CC2)s1 | 4.53% |
| O=C(COC(=O)Cc1c[nH]c2ccccc12)NCCc1ccccc1 | 8.93% |
| O=c1cnnc(Nc2ccccc2)[nH]1 | 53% (active) |
| O=C(c1cc(-c2cccc(O)c2)on1)N1CCc2ccccc2C1 | 31.8% |
| Brc1ccc(COCCc2cn(Cc3ccccc3)c3ccccc23)cc1 | 0.28% |
| O=C(Nc1n[nH]c(C(F)(F)F)n1)c1cccs1 | -0.13% |

| Structure (SMILES) | activation |
| --- | --- |
| O=C(COC(=O)c1ccc(F)cc1)NCC1COc2ccccc2O1 (stereo unspecified) | 0.46% |
| COC(=O)Cc1csc(Nc2c(C)n(C)n(-c3ccccc3)c2=O)n1 | 7.82% |
| C[C@@H]1CN([C@@H](C)CO)S(=O)(=O)c2ccc(C#Cc3cccc(F)c3)cc2O[C@H]1CN(C)S(=O)(=O)c1cn(C)cn1 | 20.9% |
| COc1cccc(-c2nc3nc(C)cc(C)n3c2NC2CCCCC2)c1 | 1.46% |
| COC(=O)C(C(=O)OC)c1ccccc1NS(=O)(=O)c1cccc2ccccc12 | -0.61% |
| O=S1(=O)c2c(cccc2N2CCCCC2)O[C@H](COCc2ccccc2)CN1C1CC1 | -0.15% |
| COC(=O)C1=C(C)N(Cc2ccccc2C(F)(F)F)C(=NCc2ccc(C(F)(F)F)cc2)NC1c1ccc(F)cc1 (stereo unspecified) | 0.73% |
| NC(=O)COc1ccc(/C=N/NC(=O)C2CCCN2S(=O)(=O)c2ccc(Cl)cc2)cc1 (stereo unspecified) | 5.15% |
| CCCCOCC1CN(CCCC)S(=O)(=O)c2c(Oc3ccc(F)cc3)cccc2O1 (stereo unspecified) | 1.51% |
| COc1ccc(S(=O)(=O)N2CCN(C(C)C(=O)Nc3ccc(C(C)C)cc3)CC2)cc1 (stereo unspecified) | 0.11% |
| CN(c1cccc(NC(=O)c2ccc(CN3CCc4ccccc4C3)cc2)c1)S(C)(=O)=O | 7.79% |
| O=S(=O)(Nc1cc(S(=O)(=O)N2CCOCC2)ccc1N1CCCC1)c1cccs1 | -2.22% |
| O=C(C[C@@H]1C/C=C\CCC(=O)OC[C@@H]2CCCN2C1=O)NCCO | 13.4% |
| COc1ccc(NC(=S)Nc2ccc(S(N)(=O)=O)cc2)c(C)c1 | 5.94% |
| O=C(/C=C/[C@H]1O[C@@H](n2cnc3c(NC(=O)c4ccccc4)ncnc32)[C@H](O)[C@@H]1O)NCc1ccccc1 | 54.8% (active) |
| Cc1ccnc(NC(=O)C(C)N2C(=O)c3ccccc3C2=O)c1 (stereo unspecified) | 2.11% |
| CCC(C)C(CO)NC(=O)/C=C/[C@H]1O[C@@H](n2cnc3c(NC(=O)c4ccccc4)ncnc32)[C@H](O)[C@@H]1O (stereo partly specified) | 2.69% |
| CC(=O)c1ccc(S(=O)(=O)NCC2CCN(C(=O)C(=O)c3cccs3)CC2)cc1 | 6.58% |
| C/C(CC(=O)Nc1cccc(C(F)(F)F)c1)=N\NC(=O)C(=O)NCC(C)C | 4.66% |
| O=C(NCCc1ccc(F)cc1)c1n[nH]c2ccccc12 | 1.79% |
| CCCN1C(=O)c2[nH]nc(-c3ccccc3)c2C1c1ccccc1 (stereo unspecified) | 2.41% |
| COc1cccc(CNC(=O)c2nnn(CC(=O)Nc3cc(Cl)ccc3C)c2N)c1 | 2.23% |
| Cc1onc(-c2ccccc2)c1C(=O)N1CCN(S(=O)(=O)c2ccccc2C(F)(F)F)CC1 | 0.73% |

| Structure (SMILES) | activation |
| --- | --- |
| CN(C)CCCN(C(=O)c1ccc(S(=O)(=O)N2CCCc3ccccc32)cc1)c1nc2ccc(F)cc2s1 | 58.5% (active) |
| O=C1CCC/C=C/C[C@@H](CC(=O)N(CCO)Cc2ccccc2)C(=O)NC[C@H](c2ccccc2)O1 | 5.38% |
| COc1ccc2nc3n(c(=O)c2c1)-c1ccc(Cl)cc1C(=O)NC3Cc1ccccc1 (stereo unspecified) | 4.87% |
| COc1cccc(CNC(=O)[C@H]2CCCN2C(=O)[C@H]2CCCN2C(=O)c2cc(F)cc(F)c2)c1 | 2.08% |
| O=c1c2cc(Br)ccc2nc(-c2cccc(Cl)c2)n1O | 51.9% (active) |
| CCCCCc1c(Cc2ccccc2)ncn1CCc1ccccc1OC | 62.8% (active) |
| COC(=O)[C@]12C[C@H](CC(=O)NCCCCc3ccccc3)C(=O)N(Cc3ccc4c(c3)OCO4)C1=C[C@H](C(C)(C)C)O[C@@H]2C | 5.91% |
| COc1ccc2c(c1)OC(O)(C(F)(F)C(F)F)CC2=O (stereo unspecified) | 56.3% (active) |
| Cc1cc(C)c(S(=O)(=O)N2CCC(C(=O)OCc3c(C)noc3C)CC2)c(C)c1 | 5.51% |
| COc1cc(OC)cc(C(=O)N[C@H](C(=O)OCC(=O)NC(C)c2ccccc2)C(C)C)c1 (stereo partly specified) | 78.4% (active) |
| CSc1ccc(NC(=O)N2CC(C)OC(C)C2)cc1 (stereo unspecified) | 6.32% |
| COCCn1c(SC(C)C(=O)NC2CC2)nnc1-c1cccc(C)c1 (stereo unspecified) | 3.19% |
| COC(=O)N1Cc2ccnnc2CC1c1ccccc1Br (stereo unspecified) | 0.4% |
| NS(=O)(=O)c1ccc(NC(=S)N2CCCC2)cc1 | 0.52% |
| CCCN1CNC(=S)N(CCc2ccccc2)C1 | 4.93% |
| O=C(NCCN1CCOCC1)/C(=C/c1ccc(F)cc1)NC(=O)c1ccccc1 | -2.27% |
| C=CCOC(=O)C1=C[C@H](c2ccc(Br)cc2)C[C@H](OCCCCO)O1 | 8.86% |
| NS(=O)(=O)c1ccc(CCNC(=O)NC2CCCCC2)cc1 | 1.51% |
| Cc1cc2nc3c(=O)[nH]c(=O)nc-3n(C[C@H](O)[C@H](O)[C@H](O)CO)c2cc1C | 45.3% (active) |
| O=C(OCCN=C1NS(=O)(=O)c2ccccc21)c1cccc([N+](=O)[O-])c1 | 0.99% |
| O=C(NCCc1ccccc1)/C(=C\c1ccc([N+](=O)[O-])cc1)NC(=O)c1ccccc1 | 50.3% (active) |
| Cc1sc(NC(=O)C2C3CCC(O3)C2C(=O)O)c(C(=O)OC(C)C)c1-c1ccc(Cl)cc1 (stereo unspecified) | 38.3% (active) |
